Measured values from ChEMBL document CHEMBL1759987, “2-Acylamino-5-chlorobenzophenones with enhanced selectivity towards malaria parasites” (Eur J Med Chem, 2011).

Columns and labels:
[1] = Cytotoxicity in human HeLa cells assessed as cell viability after 72 hrs; assay type: cell-based
In short: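 HeLa cells grown in RPMI 1640 with 10% heat-inactivated FBS and gentamicin at 37 °C. About 10,000 cells seeded per well, preincubated 48 h without compound. DMSO stocks (10 mg/ml) diluted 1:200 in medium and added, then 72 h at 37 °C, 5% CO2. Cells fixed with glutaraldehyde, stained with 0.05% methylene blue, eluted with 0.33 M HCl, OD read at 660 nm.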

[2] = Selectivity index, CC50 for HeLa cells to IC50 for Plasmodium falciparum; assay type: functional
[3] = tested on: Plasmodium falciparum; assay: Antiplasmodial activity against multidrug- resistant Plasmodium falciparum Dd2 assessed as inhibition of [3H]hypoxanthine incorporation after 72 hrs; assay type: functional, organism-based
In short: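 Dd2 parasites kept in continuous culture and sorbitol-synchronized, then exposed to a range of concentrations for 72 h. Growth read by [3H]-hypoxanthine incorporation and converted to percent inhibition. IC50 taken from sigmoidal dose-response curves fitted with a Hill function. At least three independent repeats, reported as mean ± SEM.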

With `CC(C)(C)OC(=O)N[C@H](C(=O)Nc1ccc(Cl)cc1C(=O)c1ccccc1)c1ccccc1` the CC50 at 72 h [1] was greater than 108 µM, the “Ratio CC50/IC50” value [2] was 13 and the IC50 [3] was 8.47 µM.
In the case of `CCCN1CCN(C(C(=O)Nc2ccc(Cl)cc2C(=O)c2ccccc2)c2ccccc2)CC1` (racemic), the CC50 at 72 h [1] is reported as 38 µM, the “Ratio CC50/IC50” value [2] is reported as 6 and the IC50 [3] is reported as 6.23 µM.
In the case of `O=C(c1ccccc1)c1cc(Cl)ccc1NC(=O)C(c1ccccc1)N1CCC(CCO)CC1` (racemic), the CC50 at 72 h [1] is reported as 19 µM, the “Ratio CC50/IC50” value [2] is reported as 1 and the IC50 [3] is reported as 15 µM.
With `CCN1CCN(C(C(=O)Nc2ccc(Cl)cc2C(=O)c2ccccc2)c2ccccc2)CC1` (racemic) the CC50 at 72 h [1] was 76 µM, the “Ratio CC50/IC50” value [2] was 21 and the IC50 [3] was 3.62 µM.
For `O=C(O)CN1CCN(C(C(=O)Nc2ccc(Cl)cc2C(=O)c2ccccc2)c2ccccc2)CC1` (racemic), the CC50 at 72 h [1] was greater than 102 µM, the “Ratio CC50/IC50” value [2] was 34 and the IC50 [3] was greater than 3 µM.
With `O=C(c1ccccc1)c1cc(Cl)ccc1NC(=O)C(c1ccc2ccccc2c1)N1CCN(CCO)CC1` (racemic) the CC50 at 72 h [1] was 17 µM, the “Ratio CC50/IC50” value [2] was 94 and the IC50 [3] was 0.18 µM.
With `CCOC(=O)N1CCN(C(C(=O)Nc2ccc(Cl)cc2C(=O)c2ccccc2)c2ccccc2)CC1` (racemic) the CC50 at 72 h [1] was 64 µM, the “Ratio CC50/IC50” value [2] was 15 and the IC50 [3] was 4.26 µM.
For `O=C(c1ccccc1)c1cc(Cl)ccc1NC(=O)C(c1ccccc1)N1CCSCC1` (racemic), the CC50 at 72 h [1] was greater than 111 µM, the “Ratio CC50/IC50” value [2] was 10 and the IC50 [3] was 11.5 µM.
For `CN1CCN(C(=O)NC(C(=O)Nc2ccc(Cl)cc2C(=O)c2ccccc2)c2ccccc2)CC1` (single isomer, unassigned), the CC50 at 72 h [1] was 72 µM, the “Ratio CC50/IC50” value [2] was 17 and the IC50 [3] was 4.21 µM.
For `O=C(c1ccccc1)c1cc(Cl)ccc1NC(=O)C(c1ccc(Br)cc1)N1CCN(CCO)CC1` (racemic), the CC50 at 72 h [1] was 17 µM, the “Ratio CC50/IC50” value [2] was 31 and the IC50 [3] was 0.56 µM.
For `O=C(c1ccccc1)c1cc(Cl)ccc1NC(=O)C(c1cccc2ccccc12)N1CCN(CCO)CC1` (racemic), the CC50 at 72 h [1] was 17 µM, the “Ratio CC50/IC50” value [2] was 18 and the IC50 [3] was 0.95 µM.
For `O=C1CCN(C(C(=O)Nc2ccc(Cl)cc2C(=O)c2ccccc2)c2ccccc2)CC1` (racemic), the CC50 at 72 h [1] was 27 µM, the “Ratio CC50/IC50” value [2] was 4 and the IC50 [3] was 7.43 µM.
For `Cl.NC(Cc1ccccc1)C(=O)Nc1ccc(Cl)cc1C(=O)c1ccccc1` (racemic), the CC50 at 72 h [1] was 38 µM, the “Ratio CC50/IC50” value [2] was 3 and the IC50 [3] was 14.1 µM.
For `O=C(c1ccccc1)c1cc(Cl)ccc1NC(=O)C(c1ccc(C(F)(F)F)cc1)N1CCN(CCO)CC1` (racemic), the CC50 at 72 h [1] was 17 µM, the “Ratio CC50/IC50” value [2] was 28 and the IC50 [3] was 0.6 µM.
In the case of `O=C(c1ccccc1)c1cc(Cl)ccc1NC(=O)C(c1ccccc1)N1CCN(CCO)CC1` (racemic), the CC50 at 72 h [1] is reported as 49 µM, the “Ratio CC50/IC50” value [2] is reported as 150 and the IC50 [3] is reported as 0.33 µM.
With `NC(=O)CN1CCN(C(C(=O)Nc2ccc(Cl)cc2C(=O)c2ccccc2)c2ccccc2)CC1` (racemic) the CC50 at 72 h [1] was 65 µM, the “Ratio CC50/IC50” value [2] was 22 and the IC50 [3] was 3.32 µM.
For `O=C(c1ccccc1)c1cc(Cl)ccc1NC(=O)C(c1ccccc1)N1CCOCC1` (racemic), the CC50 at 72 h [1] was 39 µM, the “Ratio CC50/IC50” value [2] was 6 and the IC50 [3] was 6.72 µM.
With `CN1CCN(C(=O)N[C@@H](C(=O)Nc2ccc(Cl)cc2C(=O)c2ccccc2)c2ccccc2)CC1` the CC50 at 72 h [1] was 60 µM, the “Ratio CC50/IC50” value [2] was 45 and the IC50 [3] was 1.35 µM.
In the case of `O=C(c1ccccc1)c1cc(Cl)ccc1NC(=O)C(c1ccccc1)N1CCN(Cc2ccccc2)CC1` (racemic), the CC50 at 72 h [1] is reported as greater than 118 µM, the “Ratio CC50/IC50” value [2] is reported as 6 and the IC50 [3] is reported as greater than 20 µM.
With `CC(C)NC(=O)CN1CCN(C(C(=O)Nc2ccc(Cl)cc2C(=O)c2ccccc2)c2ccccc2)CC1` (racemic) the CC50 at 72 h [1] was 40 µM, the “Ratio CC50/IC50” value [2] was 41 and the IC50 [3] was 0.98 µM.
In the case of `Cl.N[C@H](C(=O)Nc1ccc(Cl)cc1C(=O)c1ccccc1)c1ccccc1`, the CC50 at 72 h [1] is reported as 43 µM, the “Ratio CC50/IC50” value [2] is reported as 3 and the IC50 [3] is reported as greater than 16 µM.
With `O=C(c1ccccc1)c1cc(Cl)ccc1NC(=O)C(c1ccc(F)cc1)N1CCN(CCO)CC1` (racemic) the CC50 at 72 h [1] was 38 µM, the “Ratio CC50/IC50” value [2] was 45 and the IC50 [3] was 0.84 µM.
For `O=C(c1ccccc1)c1cc(Cl)ccc1NC(=O)C(c1ccccc1)N1CCN(c2ccc([N+](=O)[O-])cc2)CC1` (racemic), the CC50 at 72 h [1] was greater than 90 µM, the “Ratio CC50/IC50” value [2] was 5 and the IC50 [3] was greater than 20 µM.
In the case of `CN1CCN(C(C(=O)Nc2ccc(Cl)cc2C(=O)c2ccccc2)c2ccccc2)CC1` (racemic), the CC50 at 72 h [1] is reported as 63 µM, the “Ratio CC50/IC50” value [2] is reported as 18 and the IC50 [3] is reported as 3.54 µM.
With `O=C(c1ccccc1)c1cc(Cl)ccc1NC(=O)C(c1ccccc1)N1CCCCC1` (racemic) the CC50 at 72 h [1] was 63 µM, the “Ratio CC50/IC50” value [2] was 6 and the IC50 [3] was 10.2 µM.
In the case of `CC(C)(C)OC(=O)N1CCN(C(C(=O)Nc2ccc(Cl)cc2C(=O)c2ccccc2)c2ccccc2)CC1` (centres undefined), the CC50 at 72 h [1] is reported as greater than 94 µM, the “Ratio CC50/IC50” value [2] is reported as 11 and the IC50 [3] is reported as 8.21 µM.
For `Cl.N[C@@H](C(=O)Nc1ccc(Cl)cc1C(=O)c1ccccc1)c1ccccc1`, the CC50 at 72 h [1] was 12 µM, the “Ratio CC50/IC50” value [2] was 1 and the IC50 [3] was 9.25 µM.
Compound `NC(CO)C(=O)Nc1ccc(Cl)cc1C(=O)c1ccccc1` (racemic) has an IC50 [3] greater than 20 µM.
In the case of `O=C(c1ccccc1)c1cc(Cl)ccc1NC(=O)C(c1ccc(-c2ccccc2)cc1)N1CCN(CCO)CC1` (racemic), the CC50 at 72 h [1] is reported as 16 µM, the “Ratio CC50/IC50” value [2] is reported as 59 and the IC50 [3] is reported as 0.28 µM.
For `O=C(c1ccccc1)c1cc(Cl)ccc1NC(=O)C(c1ccccc1)n1ccnc1` (racemic), the CC50 at 72 h [1] was 55 µM, the “Ratio CC50/IC50” value [2] was 12 and the IC50 [3] was 4.51 µM.
With `Cl.NC(C(=O)Nc1ccc(Cl)cc1C(=O)c1ccccc1)c1ccccc1` (racemic) the CC50 at 72 h [1] was 37 µM, the “Ratio CC50/IC50” value [2] was 6 and the IC50 [3] was 6.71 µM.
For `CN(C)CCN1CCN(C(C(=O)Nc2ccc(Cl)cc2C(=O)c2ccccc2)c2ccccc2)CC1` (racemic), the CC50 at 72 h [1] was 39 µM, the “Ratio CC50/IC50” value [2] was 15 and the IC50 [3] was 2.56 µM.
For `O=CN1CCN(C(C(=O)Nc2ccc(Cl)cc2C(=O)c2ccccc2)c2ccccc2)CC1` (racemic), the CC50 at 72 h [1] was 50 µM, the “Ratio CC50/IC50” value [2] was 13 and the IC50 [3] was 3.77 µM.
For `COC(=O)CN1CCN(C(C(=O)Nc2ccc(Cl)cc2C(=O)c2ccccc2)c2ccccc2)CC1` (racemic), the CC50 at 72 h [1] was greater than 99 µM, the “Ratio CC50/IC50” value [2] was 33 and the IC50 [3] was greater than 3 µM.
With `O=C(c1ccccc1)c1cc(Cl)ccc1NC(=O)C(c1ccccc1)N1CCN(c2ccccc2)CC1` (racemic) the CC50 at 72 h [1] was greater than 98 µM, the “Ratio CC50/IC50” value [2] was 5 and the IC50 [3] was greater than 20 µM.
For `CC(C)(C)OC(=O)N[C@@H](C(=O)Nc1ccc(Cl)cc1C(=O)c1ccccc1)c1ccccc1`, the CC50 at 72 h [1] was greater than 108 µM, the “Ratio CC50/IC50” value [2] was 17 and the IC50 [3] was 6.18 µM.
For `O=C(c1ccccc1)c1cc(Cl)ccc1NC(=O)C(c1ccccc1)N1CC[S+]([O-])CC1` (racemic), the CC50 at 72 h [1] was 71 µM, the “Ratio CC50/IC50” value [2] was 8 and the IC50 [3] was 9.02 µM.
